In ChEMBL document CHEMBL1135657, “Novel dual inhibitors of AChE and MAO derived from hydroxy aminoindan and phenethylamine as potential treatment for Alzheimer's disease” (J Med Chem, 2002):

What was measured:
Acetylcholinesterase [1] = biological target: T1, Acetylcholinesterase (Homo sapiens, UniProt P22303); assay: In vitro inhibitory concentration against purified Acetylcholinesterase of human erythrocytes; value ranges from 2.8-27.5
[2] = biological target: T2, Amine oxidase [flavin-containing] B (Rattus norvegicus, UniProt P19643); assay: In vitro inhibitory concentration against Monoamine oxidase B of rat brain homogenates; value ranges from 0.23-0.34; type: tissue-based
T2 sequence (P19643 whole entry): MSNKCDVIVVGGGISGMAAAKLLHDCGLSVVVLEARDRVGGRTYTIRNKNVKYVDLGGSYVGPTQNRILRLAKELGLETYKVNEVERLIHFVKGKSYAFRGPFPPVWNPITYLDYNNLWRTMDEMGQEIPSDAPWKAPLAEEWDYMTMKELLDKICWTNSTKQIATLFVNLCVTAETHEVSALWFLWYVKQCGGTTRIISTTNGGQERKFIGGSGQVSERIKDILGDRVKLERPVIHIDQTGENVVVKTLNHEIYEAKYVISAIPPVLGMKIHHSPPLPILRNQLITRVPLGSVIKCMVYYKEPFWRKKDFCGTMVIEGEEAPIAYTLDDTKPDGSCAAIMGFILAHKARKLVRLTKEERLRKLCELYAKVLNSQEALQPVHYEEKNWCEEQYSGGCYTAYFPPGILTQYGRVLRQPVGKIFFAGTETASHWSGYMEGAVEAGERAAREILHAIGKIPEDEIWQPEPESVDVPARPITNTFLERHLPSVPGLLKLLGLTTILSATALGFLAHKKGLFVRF

[3] = biological target: T3, Amine oxidase [flavin-containing] A (Rattus norvegicus, UniProt P21396); assay: In vitro inhibitory concentration against Monoamine oxidase A of rat brain homogenates; value ranges from 0.8-1.0; type: tissue-based
T3 sequence (P21396 whole entry): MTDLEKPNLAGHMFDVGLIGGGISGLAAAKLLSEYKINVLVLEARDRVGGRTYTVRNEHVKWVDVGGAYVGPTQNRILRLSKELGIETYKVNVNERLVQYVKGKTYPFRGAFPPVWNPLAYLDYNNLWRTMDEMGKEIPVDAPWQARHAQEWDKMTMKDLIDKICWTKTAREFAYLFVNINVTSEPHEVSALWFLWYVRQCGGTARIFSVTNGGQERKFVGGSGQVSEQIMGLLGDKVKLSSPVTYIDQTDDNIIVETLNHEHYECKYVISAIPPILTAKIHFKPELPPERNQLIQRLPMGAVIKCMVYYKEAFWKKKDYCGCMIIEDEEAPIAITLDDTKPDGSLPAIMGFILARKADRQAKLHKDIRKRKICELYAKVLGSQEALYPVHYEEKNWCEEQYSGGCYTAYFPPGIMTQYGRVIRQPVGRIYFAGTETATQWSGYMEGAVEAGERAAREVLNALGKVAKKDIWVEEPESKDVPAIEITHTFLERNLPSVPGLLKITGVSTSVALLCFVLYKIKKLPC

Acetylcholinesterase [4] = biological target: T1, Acetylcholinesterase; assay: In vitro inhibitory concentration against purified Acetylcholinesterase of human erythrocytes; value ranges from 4.6-25.8
Butyrylcholinesterase [5] = biological target: T4, Butyrylcholinesterase (Equus caballus, UniProt Q9N1N9); assay: In vitro inhibitory concentration against Butyrylcholinesterase of horse serum; value ranges from 0.20-0.36
Outline: (§1)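 Ellman assay followed, with 200 µM butyrylthiocholine as substrate. Runs were in triplicate with four-point dose-response curves. IC50 and fiducial limits came from log concentration versus % inhibition.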

Acetylcholinesterase [6] = biological target: T1, Acetylcholinesterase; assay: In vitro inhibitory concentration against purified Acetylcholinesterase of human erythrocytes; value ranges from 0.32-0.98
Butyrylcholinesterase [7] = biological target: T4, Butyrylcholinesterase; assay: In vitro inhibitory concentration against Butyrylcholinesterase of horse serum; value ranges from 1.00-1.20; outline: as §1
[8] = biological target: T3, Amine oxidase [flavin-containing] A; assay: In vitro inhibitory concentration against Monoamine oxidase A of rat brain homogenates; value ranges from 6.3-7.7; type: tissue-based
[9] = biological target: T2, Amine oxidase [flavin-containing] B; assay: In vitro inhibitory concentration against Monoamine oxidase B of rat brain homogenates; value ranges from 4.8-6.9; type: tissue-based
[10] = biological target: T3, Amine oxidase [flavin-containing] A; assay: In vitro inhibitory concentration against Monoamine oxidase A of rat brain homogenates; value ranges from 0.28-0.34; type: tissue-based
Acetylcholinesterase [11] = biological target: T1, Acetylcholinesterase
Butyrylcholinesterase [12] = biological target: T4, Butyrylcholinesterase; assay: In vitro inhibitory concentration against Butyrylcholinesterase of horse serum; value ranges from 1.6-2.4; outline: as §1
[13] = biological target: T2, Amine oxidase [flavin-containing] B; assay: In vitro inhibitory concentration against Monoamine oxidase B of rat brain homogenates; value ranges from 0.19-0.44; type: tissue-based
Outline: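 Rat brain homogenate (in 0.3 M sucrose) as enzyme source; compounds diluted 10⁻²M to 10⁻⁹M in 0.05 M phosphate buffer with 0.15 μM clorgyline; preincubated 60 min at 37 °C, then 10 μM ¹⁴C-phenylethylamine added for 20 min more; stopped with citric acid; metabolites extracted into toluene/ethyl acetate, scintillation counted; activity as % of control, tranylcypromine blank.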

Acetylcholinesterase [14] = biological target: T1, Acetylcholinesterase; assay: In vitro inhibitory concentration against purified Acetylcholinesterase of human erythrocytes; value ranges from 31.2-202
Butyrylcholinesterase [15] = biological target: T4, Butyrylcholinesterase; assay: In vitro inhibitory concentration against Butyrylcholinesterase of horse serum; value ranges from 1.19-6.10; outline: as §1
Acetylcholinesterase [16] = biological target: T1, Acetylcholinesterase; remark: listed apart in the source
Butyrylcholinesterase [17] = biological target: T4, Butyrylcholinesterase; assay: In vitro inhibitory concentration against Butyrylcholinesterase of horse serum; value ranges from 29.6-110; outline: as §1
Acetylcholinesterase [18] = biological target: T1, Acetylcholinesterase; assay: In vitro inhibitory concentration against purified Acetylcholinesterase of human erythrocytes; value ranges from 33.2-96.7
Acetylcholinesterase [19] = biological target: T1, Acetylcholinesterase; assay: In vitro inhibitory concentration against purified Acetylcholinesterase of human erythrocytes; value ranges from 0.54-0.56
Butyrylcholinesterase [20] = biological target: T4, Butyrylcholinesterase
Acetylcholinesterase [21] = biological target: T1, Acetylcholinesterase; remark: listed apart in the source
Butyrylcholinesterase [22] = biological target: T4, Butyrylcholinesterase; remark: listed apart in the source
[23] = biological target: T3, Amine oxidase [flavin-containing] A; assay: In vitro inhibitory concentration against Monoamine oxidase A of rat brain homogenates; value ranges from 560-1000; type: tissue-based
[24] = biological target: T2, Amine oxidase [flavin-containing] B; assay: In vitro inhibitory concentration against Monoamine oxidase B of rat brain homogenates; value ranges from 200-1400; type: tissue-based
Acetylcholinesterase [25] = biological target: T1, Acetylcholinesterase; assay: In vitro inhibitory concentration against purified Acetylcholinesterase of human erythrocytes; value ranges from 6.4-45.9
Butyrylcholinesterase [26] = biological target: T4, Butyrylcholinesterase; assay: In vitro inhibitory concentration against Butyrylcholinesterase of horse serum; value ranges from 6.3-52.4; outline: as §1
[27] = biological target: T2, Amine oxidase [flavin-containing] B; assay: In vitro inhibitory concentration against Monoamine oxidase B of rat brain homogenates; value ranges from 360-470; type: tissue-based
[28] = biological target: T3, Amine oxidase [flavin-containing] A; assay: In vitro inhibitory concentration against Monoamine oxidase A of rat brain homogenates; value ranges from 170-340; type: tissue-based
Acetylcholinesterase [29] = biological target: T1, Acetylcholinesterase; assay: In vitro inhibitory concentration against purified Acetylcholinesterase of human erythrocytes; value ranges from 7.81-39.2
Butyrylcholinesterase [30] = biological target: T4, Butyrylcholinesterase; assay: In vitro inhibitory concentration against Butyrylcholinesterase of horse serum; value ranges from 5.02-12.2; outline: as §1
[31] = Bimolecular rate constant for carbamoylation of ACHE; type: ADME
Outline: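 Human erythrocyte AChE preincubated with inhibitor at 37 °C in 0.1 M phosphate buffer, pH 7.4, under Ellman conditions with 200 µM […]. Pseudo-first-order rate constants (k_obs) for progressive inhibition were obtained at 4-5 inhibitor concentrations. The apparent bimolecular carbamylation constant k_i was calculated from these.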

[32] = Pseudo-first order rate constant for carbamoylation of ACHE at 100 (uM) concentration; type: ADME
Outline: (§2)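 Human erythrocyte AChE, same Ellman conditions: 200 µM […], 60 min preincubation at 37 °C, 0.1 M phosphate pH 7.4. Progressive inhibition followed at 4-5 inhibitor concentrations. Pseudo-first-order k_obs (min⁻¹) derived per concentration; apparent bimolecular carbamylation constant k_i calculated from these.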

[33] = Pseudo-first order rate constant for carbamoylation of ACHE at 300 (uM) concentration; type: ADME; outline: as §2
[34] = Pseudo-first order rate constant for carbamoylation of ACHE at 400 (uM) concentration; type: ADME
Outline: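 Pseudo-first-order rate constants kobs measured at 4-5 inhibitor concentrations following Bar-On et al. Apparent bimolecular carbamylation constant ki calculated from these.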

[35] = Pseudo-first order rate constant for carbamoylation of ACHE at 50 (uM) concentration; type: ADME; outline: as §2
Acetylcholinesterase [36] = biological target: T1, Acetylcholinesterase; assay: In vitro inhibitory concentration against purified Acetylcholinesterase of human erythrocytes; value ranges from 42.5-45.9
[37] = biological target: T2, Amine oxidase [flavin-containing] B; assay: In vitro inhibitory concentration against Monoamine oxidase B of rat brain homogenates; value ranges from 18-59; type: tissue-based
[38] = biological target: T3, Amine oxidase [flavin-containing] A; assay: In vitro inhibitory concentration against Monoamine oxidase A of rat brain homogenates; value ranges from 315-465; type: tissue-based

T1 sequence (P22303 whole entry): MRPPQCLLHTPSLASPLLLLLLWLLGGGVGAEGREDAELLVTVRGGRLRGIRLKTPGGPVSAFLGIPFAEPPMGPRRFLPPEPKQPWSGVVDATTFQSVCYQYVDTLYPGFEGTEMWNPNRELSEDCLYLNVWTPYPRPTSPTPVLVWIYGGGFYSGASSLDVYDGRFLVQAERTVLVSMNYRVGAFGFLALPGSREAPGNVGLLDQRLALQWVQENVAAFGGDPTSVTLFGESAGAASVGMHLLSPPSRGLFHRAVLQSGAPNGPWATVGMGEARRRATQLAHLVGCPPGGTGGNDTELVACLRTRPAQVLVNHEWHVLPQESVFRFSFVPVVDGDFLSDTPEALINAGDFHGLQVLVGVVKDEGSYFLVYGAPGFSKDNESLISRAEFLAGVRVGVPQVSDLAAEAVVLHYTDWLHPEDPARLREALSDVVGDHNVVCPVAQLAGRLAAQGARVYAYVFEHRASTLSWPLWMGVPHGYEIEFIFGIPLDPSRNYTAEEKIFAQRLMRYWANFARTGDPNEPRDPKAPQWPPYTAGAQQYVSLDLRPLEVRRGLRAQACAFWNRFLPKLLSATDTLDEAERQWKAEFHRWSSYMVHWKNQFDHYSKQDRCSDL
T4 sequence (Q9N1N9 whole entry): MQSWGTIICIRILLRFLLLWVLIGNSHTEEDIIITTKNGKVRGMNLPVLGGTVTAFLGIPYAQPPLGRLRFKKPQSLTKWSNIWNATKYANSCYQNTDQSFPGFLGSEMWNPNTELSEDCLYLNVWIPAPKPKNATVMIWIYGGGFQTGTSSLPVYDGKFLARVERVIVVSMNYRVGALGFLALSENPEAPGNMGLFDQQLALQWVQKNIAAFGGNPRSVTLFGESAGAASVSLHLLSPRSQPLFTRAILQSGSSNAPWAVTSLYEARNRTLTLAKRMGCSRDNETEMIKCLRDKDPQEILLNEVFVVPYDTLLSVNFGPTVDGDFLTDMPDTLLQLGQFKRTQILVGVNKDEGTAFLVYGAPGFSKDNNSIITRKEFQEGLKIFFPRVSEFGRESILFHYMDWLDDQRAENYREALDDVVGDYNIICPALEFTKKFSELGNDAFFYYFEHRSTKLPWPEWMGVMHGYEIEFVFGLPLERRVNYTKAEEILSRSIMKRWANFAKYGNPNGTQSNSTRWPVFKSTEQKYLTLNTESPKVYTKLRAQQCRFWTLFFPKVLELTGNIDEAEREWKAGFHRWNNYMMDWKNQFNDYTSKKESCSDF

C#CCN(C)[C@@H](C)Cc1cccc(OC(=O)N(C)C2CCCCC2)c1
IC50 (Acetylcholinesterase [1]): 6.3 µM | IC50 [2]: 0.28 µM | IC50 [3]: 1.1 µM

C#CCN[C@H]1CCc2ccc(OC(=O)N(C)CCCC)cc21
IC50 (Acetylcholinesterase [4]): 9.3 µM

C#CC(C)NCCc1cccc(OC(=O)N(C)CC)c1 (stereo not drawn)
IC50 (Butyrylcholinesterase [5]): 0.24 µM

C#CCNC(C)Cc1cccc(OC(=O)N(C)C)c1 (stereo not drawn)
IC50 (Acetylcholinesterase [6]): 0.54 µM | IC50 (Butyrylcholinesterase [7]): 1.09 µM | IC50 [8]: 6.9 µM | IC50 [9]: 5.7 µM

C#CCN[C@@H]1CCc2ccc(O)cc21
IC50 [10]: 0.3 µM

C#CCNCCc1cccc(OC(=O)N(C)CCC)c1
IC50 (Acetylcholinesterase [11]): 15.4 µM | IC50 (Butyrylcholinesterase [12]): 1.9 µM | IC50 [13]: 0.29 µM

C#CCNC1CCc2ccc(OC(=O)N(CC)CCCC)cc21 (stereo not drawn)
IC50 (Acetylcholinesterase [14]): 72.4 µM | IC50 (Butyrylcholinesterase [15]): 3.03 µM

C#CCNC1CCc2ccc(OC(=O)N(C)CCCC)cc21 (stereo not drawn)
IC50 (Acetylcholinesterase [16]): 11.3 µM | IC50 (Butyrylcholinesterase [17]): 53.7 µM

C#CCNC1CCc2cccc(OC(=O)N(C)CCC)c21 (stereo not drawn)
IC50 (Acetylcholinesterase [18]): 45.8 µM

C#CCNC1CCc2ccc(OC(=O)N(C)c3ccccc3)cc21 (stereo not drawn)
IC50 (Acetylcholinesterase [19]): 0.55 µM | IC50 (Butyrylcholinesterase [20]): 16.6 µM

C#CCNC1CCc2c(Cl)cc(OC(=O)N(C)CC)cc21 (stereo not drawn)
IC50 (Acetylcholinesterase [21]): 25.5 µM

C#CCNC1CCc2ccc(OC(=O)N(C)C)cc21 (stereo not drawn)
IC50 (Butyrylcholinesterase [22]): 2.07 µM | IC50 [23]: 750 µM | IC50 [24]: 530 µM

C#CCNC1CCc2ccc(OC(=O)N(C)CCC)cc21 (stereo not drawn)
IC50 (Acetylcholinesterase [25]): 14.6 µM | IC50 (Butyrylcholinesterase [26]): 14.8 µM | IC50 [27]: 410 µM | IC50 [28]: 240 µM

C#CCNC1CCc2ccc(OC(=O)N(C)CCCCCC)cc21 (stereo not drawn)
IC50 (Acetylcholinesterase [29]): 15.7 µM | IC50 (Butyrylcholinesterase [30]): 7.5 µM

C#CCNC1CCc2c(Cl)cc(OC(=O)N(C)CCC)cc21.Cl (stereo not drawn)
Bimolecular carbamoylation rate constant (ki) [31]: 0.983 M⁻¹ s⁻¹ | K obs [32]: 22 min⁻¹ | K obs [33]: 34 min⁻¹ | K obs [34]: 38 min⁻¹ | K obs [35]: 17 min⁻¹ | IC50 (Acetylcholinesterase [36]): 43.9 µM | IC50 [37]: 32 µM | IC50 [38]: 375 µM
